In ChEMBL document CHEMBL1137744, “Parallel synthesis, molecular modelling and further structure-activity relationship studies of new acylthiocarbamates as potent non-nucleoside HIV-1 reverse transcriptase inhibitors” (Eur J Med Chem, 2009):

How the values were obtained:
[1] = system: Human immunodeficiency virus 1; experiment: Antiviral activity against HIV1 3B infected in human MT4 cells assessed as inhibition of virus-induced cytopathogenicity by MTT assay; assay type: functional, organism-based; details: Human immunodeficiency virus 1, 3B
Summary of the method: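 MT-4 cells infected with HIV-1 and read by MTT viability. EC50 is the concentration giving 50% protection of cells from virus-induced cytopathogenicity. Values are means of three separate experiments, with variation among triplicate samples under 10%.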

[2] = Selectivity index, ratio of CC50 for human MT4 cells to EC50 for HIV1 3B; assay type: toxicity, cell-based; details: read-out: Ratio CC50/EC50
Summary of the method: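 Computed as CC50/EC50. Both come from MTT readings in MT-4 cells: CC50 is 50% viability loss in mock-infected cells, and EC50 is 50% protection from HIV-1-induced cytopathogenicity. Each is the mean of three experiments.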

[3] = Cytotoxicity against human MT4 cells by MTT assay; assay type: cell-based
Summary of the method: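 Uninfected (mock-infected) MT-4 cells were exposed to compound and viability was read by MTT. CC50 is the concentration cutting viability by 50%. Values are means of three separate experiments, with triplicate samples varying by less than 10%.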

O=C1c2ccccc2C(=O)N1CCOC(=S)N(C(=O)c1ccc([N+](=O)[O-])cc1Cl)c1ccc(Cl)cc1
EC50 [1]: 8 nM | selectivity ratio [2]: 2380 | CC50 [3]: 19 µM

Cc1ccc(N(C(=O)c2c(Cl)cccc2Cl)C(=S)OCCN2C(=O)c3ccccc3C2=O)cc1
EC50 [1]: 9000 nM | selectivity ratio [2]: 2.4 | CC50 [3]: 22 µM

Cc1ccc(N(C(=O)c2cccc([N+](=O)[O-])c2)C(=S)OCCN2C(=O)c3ccccc3C2=O)cc1
EC50 [1]: 20 nM | selectivity ratio [2]: 5000 | CC50 [3]: 100 µM

Cc1ccc(N(C(=O)c2ccc([N+](=O)[O-])cc2Cl)C(=S)OCCN2C(=O)c3ccccc3C2=O)cc1
EC50 [1]: 90 nM | selectivity ratio [2]: 189 | CC50 [3]: 17 µM

O=C1c2ccccc2C(=O)N1CCOC(=S)N(C(=O)c1ccco1)c1cccc(Cl)c1Cl
EC50 [1]: > 100000 nM | CC50 [3]: 100 µM

CC(CN1C(=O)c2ccccc2C1=O)OC(=S)N(C(=O)c1cccc([N+](=O)[O-])c1)c1ccc(Cl)cc1 (racemic)
EC50 [1]: 700 nM | selectivity ratio [2]: 44.3 | CC50 [3]: 31 µM

O=C1c2ccccc2C(=O)N1CCOC(=S)N(C(=O)c1ccco1)c1cc(Cl)cc(Cl)c1
EC50 [1]: > 100000 nM | CC50 [3]: > 100 µM

Cc1ccc(N(C(=O)c2ccc(Cl)c([N+](=O)[O-])c2)C(=S)OCCN2C(=O)c3ccccc3C2=O)cc1
EC50 [1]: 60 nM | selectivity ratio [2]: 783 | CC50 [3]: 47 µM

O=C1c2ccccc2C(=O)N1CCOC(=S)N(C(=O)c1cccs1)c1ccc(Cl)cc1
EC50 [1]: 8 nM

Cc1ccc(C(=O)N(C(=S)OCCN2C(=O)c3ccccc3C2=O)c2ccc(C)cc2)cc1
EC50 [1]: 20 nM | selectivity ratio [2]: 4150 | CC50 [3]: 83 µM

O=C1c2ccccc2C(=O)N1CCOC(=S)N(C(=O)c1ccco1)c1ccc(Cl)c(Cl)c1
EC50 [1]: 690 nM | selectivity ratio [2]: 145 | CC50 [3]: 100 µM

O=C1c2ccccc2C(=O)N1CCOC(=S)N(C(=O)c1ccco1)c1ccc(Cl)cc1
EC50 [1]: 7 nM

O=C1c2ccccc2C(=O)N1CCOC(=S)N(C(=O)c1c(F)cccc1F)c1ccc(Cl)cc1
EC50 [1]: 20 nM | selectivity ratio [2]: 1950 | CC50 [3]: 39 µM

Cc1ccc2c(c1)C(=O)N(CCOC(=S)N(C(=O)c1cccc([N+](=O)[O-])c1)c1ccc(Cl)cc1)C2=O
EC50 [1]: 50 nM | selectivity ratio [2]: > 2000 | CC50 [3]: > 100 µM

O=C1c2ccccc2C(=O)N1COC(=S)N(C(=O)c1cccc([N+](=O)[O-])c1)c1ccc(Cl)cc1
EC50 [1]: > 100000 nM | CC50 [3]: > 100 µM

Cc1ccc2c(c1)C(=O)N(CCOC(=S)N(C(=O)c1cccs1)c1ccc(Cl)cc1)C2=O
EC50 [1]: 20 nM | selectivity ratio [2]: > 5000 | CC50 [3]: > 100 µM

COc1cccc(OC)c1C(=O)N(C(=S)OCCN1C(=O)c2ccccc2C1=O)c1ccc(C)cc1
EC50 [1]: 22000 nM | selectivity ratio [2]: 1.6 | CC50 [3]: 36 µM

Cc1ccc(N(C(=O)c2ccccc2[N+](=O)[O-])C(=S)OCCN2C(=O)c3ccccc3C2=O)cc1
EC50 [1]: 400 nM | selectivity ratio [2]: 250 | CC50 [3]: 100 µM

O=C1c2ccccc2C(=O)N1CCOC(=S)N(C(=O)c1cc([N+](=O)[O-])ccc1Cl)c1ccc(Cl)cc1
EC50 [1]: 70 nM | selectivity ratio [2]: 643 | CC50 [3]: 45 µM

O=C1c2ccccc2C(=O)N1CCOC(=S)N(C(=O)c1ccc(Br)cc1)c1ccc(Br)cc1
EC50 [1]: 35 nM | selectivity ratio [2]: 2090 | CC50 [3]: 73 µM

O=C1c2ccccc2C(=O)N1CCOC(=S)N(C(=O)c1cccc([N+](=O)[O-])c1)c1ccc(Cl)cc1
EC50 [1]: 1.5 nM | selectivity ratio [2]: 12000 | CC50 [3]: 18 µM

O=C1c2ccccc2C(=O)N1CCOC(=S)N(C(=O)c1cc(F)cc(F)c1)c1ccc(Cl)cc1
EC50 [1]: 7 nM | selectivity ratio [2]: 8430 | CC50 [3]: 59 µM

Cc1ccc(N(C(=O)c2ccc(Cl)c(Cl)c2)C(=S)OCCN2C(=O)c3ccccc3C2=O)cc1
EC50 [1]: 50 nM | selectivity ratio [2]: 340 | CC50 [3]: 17 µM

Cc1ccccc1C(=O)N(C(=S)OCCN1C(=O)c2ccccc2C1=O)c1ccc(Cl)cc1
EC50 [1]: 40 nM | selectivity ratio [2]: 525 | CC50 [3]: 21 µM

Cc1ccc(N(C(=O)c2ccccc2C)C(=S)OCCN2C(=O)c3ccccc3C2=O)cc1
EC50 [1]: 200 nM | selectivity ratio [2]: > 500 | CC50 [3]: > 100 µM

O=C1c2ccccc2C(=O)N1CCOC(=S)N(C(=O)c1ccc(Cl)c(Cl)c1)c1ccccc1
EC50 [1]: 500 nM | selectivity ratio [2]: 104 | CC50 [3]: 52 µM

O=C1c2ccccc2C(=O)N1CCOC(=S)N(C(=O)c1ccccc1)c1ccccc1
EC50 [1]: 400 nM

O=C1c2ccccc2C(=O)N1CCOC(=S)N(C(=O)c1ccc(Cl)cc1Cl)c1ccc(Cl)cc1
EC50 [1]: 30 nM | selectivity ratio [2]: 600 | CC50 [3]: 18 µM

Cc1ccc(N(C(=O)c2cccc(C)c2)C(=S)OCCN2C(=O)c3ccccc3C2=O)cc1
EC50 [1]: 40 nM | selectivity ratio [2]: > 2500 | CC50 [3]: > 100 µM

O=C1c2ccccc2C(=O)N1CCOC(=S)N(C(=O)c1cccc([N+](=O)[O-])c1)c1c(Cl)cccc1Cl
EC50 [1]: 17000 nM | selectivity ratio [2]: 3.4 | CC50 [3]: 58 µM

Cc1ccc(N(C(=O)c2ccc(Br)c(C)c2)C(=S)OCCN2C(=O)c3ccccc3C2=O)cc1
EC50 [1]: 50 nM | selectivity ratio [2]: > 2000 | CC50 [3]: > 100 µM

O=C1c2ccccc2C(=O)N1CCOC(=S)N(C(=O)c1cccc2ccccc12)c1ccc(Cl)cc1
EC50 [1]: 30 nM | selectivity ratio [2]: 200 | CC50 [3]: 6 µM

O=C1c2ccccc2C(=O)N1CCOC(=S)N(C(=O)c1ccccc1)c1ccc(Cl)cc1
EC50 [1]: 100 nM

O=C1c2ccccc2C(=O)N1CCOC(=S)N(C(=O)c1ccc(Cl)nc1)c1ccc(Cl)cc1
EC50 [1]: 6 nM

Cc1ccc(N(C(=O)c2cc(F)ccc2F)C(=S)OCCN2C(=O)c3ccccc3C2=O)cc1
EC50 [1]: 40 nM | selectivity ratio [2]: 1550 | CC50 [3]: 62 µM

O=C1c2ccccc2C(=O)N1CCOC(=S)N(C(=O)c1ccco1)c1ccc(Cl)cc1Cl
EC50 [1]: 2600 nM | selectivity ratio [2]: > 38 | CC50 [3]: > 100 µM

O=C1c2ccccc2C(=O)N1CCOC(=S)N(C(=O)c1cccc([N+](=O)[O-])c1)c1c(Cl)cc(Cl)cc1Cl
EC50 [1]: > 20000 nM | CC50 [3]: 20 µM

Cc1ccc(N(C(=O)c2cc(F)cc(F)c2)C(=S)OCCN2C(=O)c3ccccc3C2=O)cc1
EC50 [1]: 50 nM | selectivity ratio [2]: 1080 | CC50 [3]: 54 µM

O=C1c2ccccc2C(=O)N1CCOC(=S)N(C(=O)c1ccc(C(F)(F)F)cc1)c1ccc(Cl)cc1
EC50 [1]: 5 nM | selectivity ratio [2]: 2000 | CC50 [3]: 10 µM

Cc1ccc(N(C(=O)c2ccc(Cl)cc2Cl)C(=S)OCCN2C(=O)c3ccccc3C2=O)cc1
EC50 [1]: 300 nM | selectivity ratio [2]: 163 | CC50 [3]: 49 µM

O=C1c2ccccc2C(=O)N1CCOC(=S)N(C(=O)c1ccccc1[N+](=O)[O-])c1ccc(Cl)cc1
EC50 [1]: 70 nM | selectivity ratio [2]: 300 | CC50 [3]: 21 µM

CCCCCOc1ccc(C(=O)N(C(=S)OCCN2C(=O)c3ccccc3C2=O)c2ccc(F)cc2)cc1
EC50 [1]: 8500 nM | selectivity ratio [2]: > 11.8 | CC50 [3]: > 100 µM

COc1cccc(OC)c1C(=O)N(C(=S)OCCN1C(=O)c2ccccc2C1=O)c1ccc(Cl)cc1
EC50 [1]: 400 nM | selectivity ratio [2]: 172 | CC50 [3]: 69 µM

O=C1c2ccccc2C(=O)N1CCOC(=S)N(C(=O)c1ccc(Cl)cc1)c1ccc(Cl)cc1
EC50 [1]: 25 nM

O=C1c2ccccc2C(=O)N1CCOC(=S)N(C(=O)c1cccnc1Cl)c1ccc(Cl)cc1
EC50 [1]: 5 nM
